# Columns and labels:
# [1] = Cytotoxicity against human SV5A8 cells; format: functional, cell-based
# Method in brief: (§1)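 Reporter cell lines 22C11 and 33.13 with control line 5A8; IC50 from means of at least two experiments; toxicity flagged as the minimal dose where cell killing appeared by Renilla luciferase signal.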
# [2] = biological target: Catenin beta-1 (Homo sapiens) (UniProt P35222); assay: Inhibition of Beta-catenin/Tcf-4 pathway in human Tcf22C11 cell assessed as inhibition of reporter activity by cell-based reporter assay
# [3] = biological target: Catenin beta-1 (Homo sapiens) (UniProt P35222); assay: Inhibition of Beta-catenin/Tcf-4 pathway in human Tcf 33.13 cell assessed as inhibition of reporter activity by cell-based reporter assay
# [4] = Inhibition of […]/Tcf-4 pathway in human Tcf22C11 cell assessed as inhibition of reporter activity by cell-based reporter assay; format: functional; method in brief: as §1
# [5] = Inhibition of […]/Tcf-4 pathway in human Tcf 33.13 cell assessed as inhibition of reporter activity by cell-based reporter assay; format: functional; method in brief: as §1
# [6] = Oral bioavailability in mouse at 25 mg/kg; format: ADME, organism-based; details: in vivo
# Method in brief: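 Female nude mice dosed orally at 25 mg/kg; oral bioavailability (%) determined from pharmacokinetic study.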
# [7] = Plasma concentration in nude mouse at 50 mg/kg, po after 8 hrs; format: ADME, organism-based; design: dose 50 mg/kg, route oral
# Method in brief: (§2)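 Tumour-bearing nude mice (n = 4) given one oral dose (50 or 200 mg/kg); plasma and tumour drug concentrations (ng/mL) measured 8 h after dosing; tumour/plasma ratio calculated from these.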
# [8] = Drug level in tumor of nude mouse bearing HT29 or HCT116 cells at 50 mg/kg, po after 8 hrs; format: ADME, organism-based, Neoplasm, HCT-116; design: dose 50 mg/kg, route oral; details: read-out: Ct; method in brief: as §2
# [9] = Ratio of Drug level in tumor to mouse plasma at 50 mg/kg, po; method in brief: as §2
# [10] = Plasma concentration in mouse at 200 mg/kg, po after 8 hrs; format: ADME, organism-based; design: dose 200 mg/kg, route oral; method in brief: as §2
# [11] = Drug level in tumor of nude mouse bearing HT29 or HCT116 tumor at 200 mg/kg, po after 8 hrs; format: ADME, organism-based, Neoplasm; design: dose 200 mg/kg, route oral; details: read-out: Ct; method in brief: as §2
# HT-29 = assay: Antitumor activity against human HT-29 cells xenografted in nude mouse assessed as tumor growth inhibition at 200 mg/kg, po after 17 days; format: functional; details: HT-29, 408 h, read-out: TGI
# Method in brief: (§3)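 Nude mice carrying subcutaneous HT29 or HCT116 tumours; oral dosing at 25, 50, 100 or 200 mg/kg once daily for 17 days; tumour volume measured; growth inhibition assessed at end of treatment.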
# [12] = Ratio of Drug level in tumor to mouse plasma at 200 mg/kg, po; method in brief: as §2
# [13] = Aqueous solubility at pH 7.4; format: physicochemical
# Method in brief: (§4)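 Water solubility measured in µg/mL at pH 7.4 and at pH 3.0.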
# [14] = Aqueous solubility at pH 3; format: physicochemical; method in brief: as §4
# HCT-116 = assay: Antitumor activity against human HCT116 cells xenografted in nude mouse assessed as tumor growth inhibition at 200 mg/kg, po after 17 days; format: functional; details: HCT-116, 408 h, read-out: TGI; method in brief: as §3
SMILES,IC50 [2],IC50 [3],IC50 [1],other results
Cc1ccc2c(NCc3ccc(NC(=O)C4CCN(Cc5ccccc5)CC4)cc3)nc(N3CCC(N4CCCC4)CC3)nc2c1,960 nM,850 nM,> 8090 nM,–
Cc1ccc2c(NCc3ccc(NC(=O)C4CCN(Cc5ncc[nH]5)CC4)cc3)nc(N(C)C)nc2c1,> 20000 nM,> 20000 nM,> 20000 nM,–
Cc1ccc2c(NCc3ccc(NC(=O)C4CCN(C)CC4)cc3)nc(N(C)C)nc2c1,1920 nM,1670 nM,> 17300 nM,–
Cc1ccc2c(NCc3ccc(NC(=O)C4CCN(Cc5ccc(Cl)cn5)CC4)cc3)nc(N(C)C)nc2c1,–,–,> 5400 nM,IC50 [4]: 570 nM; IC50 [5]: 410 nM
Cc1ccc2c(NCc3ccc(NC(=O)C4CCN(Cc5ccccc5)CC4)cc3)nc(N3CCC3)nc2c1,1000 nM,800 nM,> 8500 nM,–
CCNc1nc(NCc2ccc(NC(=O)C3CCN(Cc4ccccc4)CC3)cc2)c2ccc(C)cc2n1,1380 nM,1130 nM,> 2140 nM,–
CCCCN1CCC(C(=O)Nc2ccc(CNc3nc(N(C)C)nc4cc(C)ccc34)cc2)CC1,1470 nM,1170 nM,> 10500 nM,–
Cc1ccc2c(NCc3ccc(NC(=O)C4CCN(Cc5ccccc5)CC4)cc3)nc(N3CCN(C)CC3)nc2c1,1580 nM,1320 nM,> 17700 nM,–
Cc1ccc2c(NCc3ccc(NC(=O)C4CCN(Cc5ccccc5)CC4)cc3)nc(N3CCN[C@@H](C)C3)nc2c1,1920 nM,1460 nM,> 8860 nM,–
CCN1CCN(c2nc(NCc3ccc(NC(=O)C4CCN(Cc5ccccc5)CC4)cc3)c3ccc(C)cc3n2)CC1,1260 nM,1120 nM,> 13000 nM,–
Cc1ccc2c(NCc3ccc(NC(=O)C4CCN(Cc5ccccc5)CC4)cc3)nc(N3CCCCCC3)nc2c1,1040 nM,960 nM,> 6880 nM,–
Cc1ccc2c(NCc3ccc(NC(=O)C4CCN(Cc5ccccc5)CC4)cc3)nc(N(C)CCCN(C)C)nc2c1,1410 nM,1310 nM,> 8620 nM,–
Cc1ccc2c(NCc3ccc(NC(=O)C4CCN(Cc5ccccc5)CC4)cc3)nc(N3CCNC(CCO)C3)nc2c1 (configuration not stated),2270 nM,2120 nM,> 8420 nM,–
Cc1ccc2c(NCc3ccc(NC(=O)C4CCN(Cc5ccccc5)CC4)cc3)nc(N(C)CCN(C)C)nc2c1,2260 nM,1440 nM,> 8830 nM,–
Cc1ccc2c(NCc3ccc(NC(=O)C4CCN(C(=O)OC(C)(C)C)CC4)cc3)nc(N(C)C)nc2c1,760 nM,850 nM,> 4820 nM,–
Cc1ccc2c(NCc3ccc(NC(=O)C4CCN(Cc5ccco5)CC4)cc3)nc(N(C)C)nc2c1,1830 nM,1930 nM,> 20000 nM,–
Cc1ccc2c(NCc3ccc(NC(=O)C4CCN(Cc5ccncc5)CC4)cc3)nc(N(C)C)nc2c1,–,–,> 8070 nM,IC50 [4]: 1180 nM; IC50 [5]: 900 nM

# Continued, in another order:
IC50 [2],IC50 [3],SMILES,IC50 [1],other results
520 nM,450 nM,COc1ccc(CN2CCC(C(=O)Nc3ccc(CNc4nc(N(C)C)nc5cc(C)ccc45)cc3)CC2)cc1,> 6180 nM,–
660 nM,790 nM,Cc1ccc2c(NCc3ccc(NC(=O)C4CCN(Cc5ccccc5)CC4)cc3)nc(N3CCCC3)nc2c1,> 7790 nM,–
390 nM,320 nM,Cc1ccc2c(NCc3ccc(NC(=O)C4CCN(Cc5ccc(Cl)cc5)CC4)cc3)nc(N(C)C)nc2c1,> 3180 nM,–
750 nM,810 nM,Cc1ccc2c(NCc3ccc(NC(=O)C4CCN(C5CCCCC5)CC4)cc3)nc(N(C)C)nc2c1,> 8320 nM,–
220 nM,190 nM,Cc1ccc2c(NCc3ccc(NC(=O)C4CCN(Cc5ccc(F)cc5)CC4)cc3)nc(N(C)C)nc2c1,> 4820 nM,bioavailability [6]: 46%; concentration at 8 h [7]: 440 ng/mL; concentration at 8 h [8]: 70300 ng/mL; Ratio [9]: 220
650 nM,960 nM,Cc1ccc2c(NCc3ccc(NC(=O)C4CCN(CC(C)C)CC4)cc3)nc(N(C)C)nc2c1,> 10500 nM,–
330 nM,350 nM,Cc1ccc2c(NCc3ccc(NC(=O)C4CCN(Cc5cccc(F)c5)CC4)cc3)nc(N(C)C)nc2c1,> 4170 nM,–
520 nM,210 nM,Cc1ccc2c(NCc3ccc(NC(=O)C4CCN(Cc5ccc(F)cc5Cl)CC4)cc3)nc(N(C)C)nc2c1,> 5910 nM,–
740 nM,760 nM,Cc1ccc2c(NCc3ccc(NC(=O)C4CCN(Cc5ccccc5)CC4)cc3)nc(N(C)C)nc2c1,> 7050 nM,bioavailability [6]: 41%; concentration at 8 h [10]: 2970 ng/mL; concentration at 8 h [11]: 90700 ng/mL; inhibition in vivo at 200 mg/kg (HT-29): 20%; Ratio [12]: 40; solubility [13]: 43 µg/mL; solubility [14]: > 100 µg/mL; inhibition in vivo at 200 mg/kg (HCT-116): 20%
470 nM,500 nM,Cc1ccc(CN2CCC(C(=O)Nc3ccc(CNc4nc(N(C)C)nc5cc(C)ccc45)cc3)CC2)cc1,> 4150 nM,–
600 nM,–,CNc1nc(NCc2ccc(-c3ccccc3C(=O)OC)cc2)c2ccccc2n1,–,–
530 nM,320 nM,Cc1ccc2c(NCc3ccc(NC(=O)C4CCN(Cc5ccccc5F)CC4)cc3)nc(N(C)C)nc2c1,> 6670 nM,–

# Source: ChEMBL document CHEMBL1155327, “2,4-Diamino-quinazolines as inhibitors of beta-catenin/Tcf-4 pathway: Potential treatment for colorectal cancer” (Bioorg Med Chem Lett, 2009)
